Laboratory results: ChEMBL document CHEMBL3232988, “Design, synthesis and biological evaluation of a series of pyrano chalcone derivatives containing indole moiety as novel anti-tubulin agents” (Bioorg Med Chem, 2014)

The molecules below were run on HepG2 (assay: Antiproliferative activity against human HepG2 cells after 24 hrs by MTT assay). Details: HepG2, 24 h.
Format: functional, cell-based
Method in brief: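 Seeded at 1 × 10⁴ cells per well, incubated 24 h before treatment. MTT (20 µL of 5 mg/mL in PBS) added per well and incubated until purple precipitate appeared. Medium removed, precipitate dissolved in 150 µL DMSO, shaken 10 min, absorbance read at 570 nm. Growth expressed as percentage of untreated control.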

Question: With `COc1ccc(C(=O)/C=C/c2ccc3ccn(Cc4cccc(F)c4)c3c2)c2c1C=CC(C)(C)O2` as the molecule, how does the IC50 read?
Answer: > 10000 nM

Question: How did the IC50 turn out when `CC(C)COc1ccc(C(=O)/C=C/c2ccc3c(ccn3C)c2)c2c1C=CC(C)(C)O2` was run?
Answer: 970 nM

Question: With `COc1ccc(C(=O)/C=C/c2cn(Cc3ccccc3)c3ccccc23)c2c1C=CC(C)(C)O2` as the molecule, how does the IC50 read?
Answer: 1780 nM

Question: How did the IC50 turn out when `Cn1ccc2cc(/C=C/C(=O)c3ccc(OS(=O)(=O)c4ccc(Br)cc4C(F)(F)F)c4c3OC(C)(C)C=C4)ccc21` was run?
Answer: 620 nM

Question: With `CCCOc1ccc(C(=O)/C=C/c2ccc3c(ccn3C)c2)c2c1C=CC(C)(C)O2` as the molecule, how does the IC50 read?
Answer: 460 nM

Question: With `COc1ccc(C(=O)/C=C/c2cn(CC(C)C)c3ccccc23)c2c1C=CC(C)(C)O2` as the molecule, how does the IC50 read?
Answer: > 10000 nM

Question: How did the IC50 turn out when `COc1ccc(C(=O)/C=C/c2ccc3ccn(Cc4cccc(Cl)c4)c3c2)c2c1C=CC(C)(C)O2` was run?
Answer: > 10000 nM

Question: With `COc1ccc(C(=O)/C=C/c2cccc3ccn(C)c23)c2c1C=CC(C)(C)O2` as the molecule, how does the IC50 read?
Answer: > 10000 nM

Question: `COc1ccc(C(=O)/C=C/c2cn(Cc3ccccc3C(F)(F)F)c3ccccc23)c2c1C=CC(C)(C)O2` was tested. Which IC50 did it give?
Answer: > 10000 nM

Question: With `Cn1ccc2cc(/C=C/C(=O)c3ccc(OS(=O)(=O)c4c(F)c(F)c(F)c(F)c4F)c4c3OC(C)(C)C=C4)ccc21` as the molecule, how does the IC50 read?
Answer: 1530 nM

Question: `COc1ccc(C(=O)/C=C/c2cn(Cc3ccc(F)cc3)c3ccccc23)c2c1C=CC(C)(C)O2` was tested. Which IC50 did it give?
Answer: > 10000 nM

Question: Which IC50 does the source give for `COc1ccc(C(=O)/C=C/c2cn(Cc3cccc(Br)c3)c3ccccc23)c2c1C=CC(C)(C)O2` here?
Answer: 1380 nM

Question: `COc1ccc(C(=O)/C=C/c2cn(Cc3cccc(C(F)(F)F)c3)c3ccccc23)c2c1C=CC(C)(C)O2` was tested. Which IC50 did it give?
Answer: 2180 nM

Question: For `COc1ccc(C(=O)/C=C/c2cn(Cc3ccccc3Br)c3ccccc23)c2c1C=CC(C)(C)O2`, which IC50 is on record?
Answer: > 10000 nM

Question: For `COc1ccc(C(=O)/C=C/c2cccc3[nH]ccc23)c2c1C=CC(C)(C)O2`, which IC50 is on record?
Answer: 8380 nM

Question: How did the IC50 turn out when `COc1ccc(C(=O)/C=C/c2cn(Cc3ccc(Cl)cc3)c3ccccc23)c2c1C=CC(C)(C)O2` was run?
Answer: > 10000 nM

Question: For `COc1ccc(C(=O)/C=C/c2cn(Cc3ccc(Br)cc3)c3ccccc23)c2c1C=CC(C)(C)O2`, which IC50 is on record?
Answer: > 10000 nM

Question: With `CCCCCOc1ccc(C(=O)/C=C/c2ccc3c(ccn3C)c2)c2c1C=CC(C)(C)O2` as the molecule, how does the IC50 read?
Answer: 670 nM

Question: `CCOc1ccc(C(=O)/C=C/c2ccc3c(ccn3C)c2)c2c1C=CC(C)(C)O2` was tested. Which IC50 did it give?
Answer: 750 nM

Question: For `COc1ccc(C(=O)/C=C/c2cn(Cc3cccc(Cl)c3)c3ccccc23)c2c1C=CC(C)(C)O2`, which IC50 is on record?
Answer: 2130 nM

Question: How did the IC50 turn out when `CCn1ccc2c(/C=C/C(=O)c3ccc(OC)c4c3OC(C)(C)C=C4)cccc21` was run?
Answer: 5540 nM

Question: How did the IC50 turn out when `COc1ccc(C(=O)/C=C/c2cccc3c2ccn3Cc2cccc(Br)c2)c2c1C=CC(C)(C)O2` was run?
Answer: > 10000 nM

Question: Which IC50 does the source give for `CC(C)c1ccc(S(=O)(=O)Oc2ccc(C(=O)/C=C/c3ccc4c(ccn4C)c3)c3c2C=CC(C)(C)O3)cc1` here?
Answer: 1870 nM

Question: `CC(=O)Oc1ccc(C(=O)/C=C/c2ccc3c(ccn3C)c2)c2c1C=CC(C)(C)O2` was tested. Which IC50 did it give?
Answer: 520 nM

Question: With `CCCCOc1ccc(C(=O)/C=C/c2ccc3c(ccn3C)c2)c2c1C=CC(C)(C)O2` as the molecule, how does the IC50 read?
Answer: 630 nM

Question: For `COc1ccc(C(=O)/C=C/c2cn(CC=C(C)C)c3ccccc23)c2c1C=CC(C)(C)O2`, which IC50 is on record?
Answer: 2810 nM

Question: For `COc1ccc(C(=O)/C=C/c2cccc3ccn(Cc4cccc(F)c4)c23)c2c1C=CC(C)(C)O2`, which IC50 is on record?
Answer: > 10000 nM

Question: `COc1ccc(C(=O)/C=C/c2cn(Cc3ccc(C(F)(F)F)cc3)c3ccccc23)c2c1C=CC(C)(C)O2` was tested. Which IC50 did it give?
Answer: 3460 nM

Question: With `COc1ccc(C(=O)/C=C/c2ccc3cc[nH]c3c2)c2c1C=CC(C)(C)O2` as the molecule, how does the IC50 read?
Answer: 4950 nM

Question: `COc1ccc(C(=O)/C=C/c2cn(Cc3cccc(F)c3)c3ccccc23)c2c1C=CC(C)(C)O2` was tested. Which IC50 did it give?
Answer: 3090 nM

Question: How did the IC50 turn out when `CCn1ccc2cccc(/C=C/C(=O)c3ccc(OC)c4c3OC(C)(C)C=C4)c21` was run?
Answer: > 10000 nM

Question: For `COc1ccc(C(=O)/C=C/c2cccc3c2ccn3C)c2c1C=CC(C)(C)O2`, which IC50 is on record?
Answer: 2750 nM

Question: With `CCCCC(=O)Oc1ccc(C(=O)/C=C/c2ccc3c(ccn3C)c2)c2c1C=CC(C)(C)O2` as the molecule, how does the IC50 read?
Answer: 920 nM

Question: Which IC50 does the source give for `COc1ccc(C(=O)/C=C/c2cccc3c2ccn3Cc2cccc(Cl)c2)c2c1C=CC(C)(C)O2` here?
Answer: > 10000 nM

Question: With `COc1ccc(C(=O)/C=C/c2cccc3ccn(Cc4cccc(Cl)c4)c23)c2c1C=CC(C)(C)O2` as the molecule, how does the IC50 read?
Answer: > 10000 nM

Question: How did the IC50 turn out when `Cn1ccc2cc(/C=C/C(=O)c3ccc(OS(=O)(=O)c4cccc(C(F)(F)F)c4)c4c3OC(C)(C)C=C4)ccc21` was run?
Answer: 1550 nM

Question: How did the IC50 turn out when `COc1ccc(C(=O)/C=C/c2ccc3ccn(Cc4cccc(Br)c4)c3c2)c2c1C=CC(C)(C)O2` was run?
Answer: > 10000 nM

Question: For `COc1ccc(C(=O)/C=C/c2ccc3[nH]ccc3c2)c2c1C=CC(C)(C)O2`, which IC50 is on record?
Answer: 1060 nM

Question: `COc1ccc(C(=O)/C=C/c2cn(C)c3ccccc23)c2c1C=CC(C)(C)O2` was tested. Which IC50 did it give?
Answer: 2230 nM

Question: With `COc1ccc(C(=O)/C=C/c2cccc3c2ccn3Cc2cccc(F)c2)c2c1C=CC(C)(C)O2` as the molecule, how does the IC50 read?
Answer: > 10000 nM

Question: For `COc1ccc(C(=O)/C=C/c2ccc3ccn(C)c3c2)c2c1C=CC(C)(C)O2`, which IC50 is on record?
Answer: 8850 nM

Question: Which IC50 does the source give for `Cn1ccc2cc(/C=C/C(=O)c3ccc(OS(=O)(=O)c4cc(F)cc(F)c4)c4c3OC(C)(C)C=C4)ccc21` here?
Answer: 690 nM

Question: Which IC50 does the source give for `COc1ccc(C(=O)/C=C/c2cn(CCN3CCOCC3)c3ccccc23)c2c1C=CC(C)(C)O2` here?
Answer: 3230 nM

Question: With `COc1ccc(C(=O)/C=C/c2cccc3cc[nH]c23)c2c1C=CC(C)(C)O2` as the molecule, how does the IC50 read?
Answer: 7620 nM

Question: With `COc1ccc(C(=O)/C=C/c2cccc3ccn(Cc4cccc(Br)c4)c23)c2c1C=CC(C)(C)O2` as the molecule, how does the IC50 read?
Answer: > 10000 nM

Question: For `COc1ccc(C(=O)/C=C/c2cn(Cc3ccccc3Cl)c3ccccc23)c2c1C=CC(C)(C)O2`, which IC50 is on record?
Answer: 1940 nM

Question: Which IC50 does the source give for `CCn1ccc2ccc(/C=C/C(=O)c3ccc(OC)c4c3OC(C)(C)C=C4)cc21` here?
Answer: > 10000 nM

Question: `CCn1cc(/C=C/C(=O)c2ccc(OC)c3c2OC(C)(C)C=C3)c2ccccc21` was tested. Which IC50 did it give?
Answer: 3010 nM

Question: With `COc1ccc(C(=O)/C=C/c2ccc3c(ccn3CCN3CCCCC3)c2)c2c1C=CC(C)(C)O2` as the molecule, how does the IC50 read?
Answer: 4450 nM

Question: Which IC50 does the source give for `COc1cccc(S(=O)(=O)Oc2ccc(C(=O)/C=C/c3ccc4c(ccn4C)c3)c3c2C=CC(C)(C)O3)c1` here?
Answer: 750 nM

Question: For `CC(C)C(=O)Oc1ccc(C(=O)/C=C/c2ccc3c(ccn3C)c2)c2c1C=CC(C)(C)O2`, which IC50 is on record?
Answer: 370 nM

Question: Which IC50 does the source give for `CC(C)Oc1ccc(C(=O)/C=C/c2ccc3c(ccn3C)c2)c2c1C=CC(C)(C)O2` here?
Answer: 780 nM

Question: How did the IC50 turn out when `COc1ccc(C(=O)/C=C/c2ccc3c(ccn3C)c2)c2c1C=CC(C)(C)O2` was run?
Answer: 840 nM

Question: For `COc1ccc(C(=O)/C=C/c2cn(Cc3ccccc3F)c3ccccc23)c2c1C=CC(C)(C)O2`, which IC50 is on record?
Answer: 2750 nM

Question: With `Cc1ccc(S(=O)(=O)Oc2ccc(C(=O)/C=C/c3ccc4c(ccn4C)c3)c3c2C=CC(C)(C)O3)cc1` as the molecule, how does the IC50 read?
Answer: 860 nM

Question: Which IC50 does the source give for `COc1cc([N+](=O)[O-])ccc1S(=O)(=O)Oc1ccc(C(=O)/C=C/c2ccc3c(ccn3C)c2)c2c1C=CC(C)(C)O2` here?
Answer: 570 nM

Question: With `COCn1cc(/C=C/C(=O)c2ccc(OC)c3c2OC(C)(C)C=C3)c2ccccc21` as the molecule, how does the IC50 read?
Answer: 4700 nM
